One compound from ChEMBL document CHEMBL5096231, “Covalently Conjugated NOD2/TLR7 Agonists Are Potent and Versatile Immune Potentiators” (J Med Chem, 2022) can be followed below.

Activity calls are given as the source filed them. The calls are words filed in the database; no cut-off is given here.

Series [1] deals with PBMC. The experiment in a line: Immunostimulatory activity in human PBMC cells assessed as increase in IL-1beta production at 1 uM incubated for 18 hrs by flow cytometry analysis. It counts as functional, cell-based. An outline of the steps:
(§1)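 PBMCs at 1 × 10^6 cells/mL treated with compound (1 μM), LPS (1 μg/mL) or 0.1% DMSO vehicle; cell-free supernatants collected after 18 h at 37 °C, 5% CO2. Cytokines quantified by human inflammatory cytokine bead array on flow cytometry with recombinant standard curves. Four independent experiments, mean ± SEM.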

Series [2] has as its system PBMC. Description: Immunostimulatory activity in human PBMC cells assessed as increase in IL-6 production at 1 uM incubated for 18 hrs by flow cytometry analysis. It is filed as functional, cell-based. In outline: as §1
In general terms: A flow cytometer gives signals particle by particle.

For series [3], the system named is PBMC. Description: Immunostimulatory activity in human PBMC cells assessed as increase in TNF production at 1 uM incubated for 18 hrs by flow cytometry analysis. It counts as functional, cell-based. An outline of the steps:
as §1

In series [4] the test system is K562. Description: Cytotoxicity against human K562 cells cocultured with human PBMC cells assessed as inhibition of cell proliferation at 0.01 to 1 uM incubated with PBMC cells for 18 hrs followed by co-incubation with K562 cells for 4 hrs by SYTOX blue staining based flow cytometric analysis. It is filed as functional. The note with it: dose 0.01-1 µM. An outline of the steps:
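Human PBMCs (Ficoll-isolated, healthy donors) pretreated 18 h in duplicate with compound (1 nM–1 μM) or 0.1% DMSO. CFSE-labelled K562 or MEC1 target cells then added, effector:target 40:1, 4 h at 37 °C. Sytox blue staining, flow cytometry; CFSE+Sytox+ cells counted as dead. Expressed relative to vehicle; three independent experiments, mean ± SEM.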

A short description of series [5]: Induction of activation of human CD56+ CD3- NK cells co-cultured with human PBMC cells assessed as increase in CD69 expression at 1 uM incubated for 24 hrs by flow cytometry analysis (reference value: 2.7%). It counts as functional, Natural killer cell.
The nature of series [6]: Induction of activation of human CD56+ CD3- NK cells co-cultured with human PBMC cells assessed as increase in CD107a expression at 1 uM incubated for 24 hrs by flow cytometry analysis (reference value: 1.5%). It is filed as functional, Natural killer cell.
Series [7] in a line: Induction of activation of human CD56+ CD3- NK cells co-cultured with human PBMC cells assessed as increase in IFN-gamma expression at 1 uM incubated for 24 hrs by flow cytometry analysis (reference value: 0.04%). It is filed as functional, Natural killer cell.
Series [8] in a line: Induction of mouse ovalbumin specific CD8-positive T cell activation assessed as increase in CD25 expression at 1 uM preincubated for 18 hrs with mouse BDMC cells in presence of ovalbumin followed by washout and further coincubated […] and measured after 72 hrs by flow cytometry analysis (reference value: 12.6%). It is filed as functional. An outline of the steps: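 C57BL/6 BMDCs (GM-CSF 7 days, >90% CD11c+) pulsed 18 h with 1 μM compound, LPS 1 μg/mL or 0.1% DMSO plus OVA 50 μg/mL, washed. 1 × 10^4 BMDCs cocultured 72 h with 5 × 10^4 CFSE-labelled OT-II CD4+ or OT-I CD8+ T cells. Flow: live Thy1.2+ CD4+ or CD8+ cells scored as CD25+ CFSElow. Duplicates of two experiments.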

In series [9] the test system is CD4+ve Th. Description: Induction of mouse ovalbumin specific CD4+ T cell activation assessed as increase in IL-6 expression at 1 uM preincubated for 18 hrs with mouse BDMC cells in presence of ovalbumin followed by washout and further coincubated with CD4+ T cells and measured after 72 hrs. It counts as functional, cell-based. In outline:
(§2)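 Supernatants taken after the 72 h coculture of washed BMDCs (18 h pretreatment with 1 μM compound, LPS 1 μg/mL or vehicle, plus OVA 50 μg/mL) with OT-II CD4+ or OT-I CD8+ T cells. Cytokines measured by mouse Th1/Th2/Th17 cytometric bead array. Duplicates of two independent experiments, mean ± SEM.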

The subject of series [10] is CD4+ve Th. The experiment in a line: Induction of mouse ovalbumin specific CD4+ T cell activation assessed as increase in TNF expression at 1 uM preincubated for 18 hrs with mouse BDMC cells in presence of ovalbumin followed by washout and further coincubated with CD4+ T cells and measured after 72 hrs. It counts as functional, cell-based. An outline of the steps: as §2

Series [11] deals with CD4+ve Th. The experiment in a line: Induction of mouse ovalbumin specific CD4+ T cell activation assessed as increase in IFN-gamma expression at 1 uM preincubated for 18 hrs with mouse BDMC cells in presence of ovalbumin followed by washout and further coincubated with CD4+ T cells and measured after 72 hrs. It is filed as functional, cell-based. In outline: as §2
In series [12] the test system is CD8-positive T cell. Description: Induction of mouse ovalbumin specific CD8-positive T cell activation assessed as increase in IL-6 expression at 1 uM preincubated for 18 hrs with mouse BDMC cells in presence of ovalbumin followed by washout and further coincubated with CD4+ T cells and measured after 72 hrs. It is filed as functional, cell-based. An outline of the steps:
as §2

For series [13], the system named is CD8-positive T cell. The experiment in a line: Induction of mouse ovalbumin specific CD8-positive T cell activation assessed as increase in IL-17A expression at 1 uM preincubated for 18 hrs with mouse BDMC cells in presence of ovalbumin followed by washout and further coincubated with CD4+ T cells and measured after 72 hrs. It is filed as functional, cell-based. In outline: as §2

The test system of series [14] is CD8-positive T cell. Description: Induction of mouse ovalbumin specific CD8-positive T cell activation assessed as increase in TNF expression at 1 uM preincubated for 18 hrs with mouse BDMC cells in presence of ovalbumin followed by washout and further coincubated with CD4+ T cells and measured after 72 hrs. It is filed as functional, cell-based. In outline: as §2

Series [15] relates to CD8-positive T cell. Description: Induction of mouse ovalbumin specific CD8-positive T cell activation assessed as increase in IFN-gamma expression at 1 uM preincubated for 18 hrs with mouse BDMC cells in presence of ovalbumin followed by washout and further coincubated […] and measured after 72 hrs. It is filed as functional, cell-based. In outline:
as §2

Series [16] concerns Mus musculus. Description: Immuno-adjuvant activity in NIH/OlaHsd mouse assessed as increase in ovalbumin specific IgG production in sera at 50 ug, sc administered on day 0 and as booster dose on day 21 and 28 measured 7 days post last dose by ELISA. The note with it: dose 50.0 µg, time 35.0 day. It is filed as functional, organism-based.
Series [17] deals with Mus musculus. The experiment in a line: Immuno-adjuvant activity in NIH/OlaHsd mouse assessed as increase in ovalbumin specific Th1 associated IgG2a production in sera at 50 ug, sc administered on day 0 and as booster dose on day 21 and 28 measured 7 days post last dose by ELISA. It counts as functional, organism-based. Conditions: dose 50.0 µg, time 35.0 day.
Series [18] has as its system PBMC. The experiment in a line: Upregulation of IL12A gene transcription in human PBMC cells at 1 uM incubated for 18 hrs by KEGG analysis. It counts as functional, cell-based. An outline of the steps:
(§3)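 PBMCs from three donors (2 × 10^6 cells/mL) exposed to 1 μM compound or 0.1% DMSO for 18 h at 37 °C. mRNA isolated, amplified, sequenced. DESeq2 differential expression, FDR <0.05 and fold change >2 or <0.5 versus vehicle; gene lists used for Metascape/KEGG enrichment.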

Series [19] concerns PBMC. The experiment in a line: Upregulation of IL-26 gene transcription in human PBMC cells at 1 uM incubated for 18 hrs by KEGG analysis. It is filed as functional, cell-based. An outline of the steps: as §3
Series [20] can be described thus: Cytotoxicity against HEK-Blue hNOD2 cells assessed as reduction in metabolic activity at 10 uM incubated for 18 hrs by MTS assay. It is filed as toxicity, cell-based. The note with it: human, hek-blue hnod2, 18 h. In outline: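 Cells (HEK-Blue NOD2, RAW-Blue or freshly isolated human PBMCs) seeded in duplicate and exposed to 10 μM compound or 0.1% DMSO vehicle for 18 h at 37 °C, 5% CO2. Metabolic activity then measured by CellTiter 96 AQueous One (MTS) assay.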

Turning to `CCCCOc1nc(N)c2nc(O)n(Cc3ccc(C(=O)NCCOCCNC(=O)CC[C@@H](NC(=O)[C@@H](NC(=O)CNC(=O)/C=C/c4ccc(O)c(OC)c4)C(C)C)C(=O)OCC)cc3)c2n1`, the result in series [1], in [2], in series [3], in series [4], in series [9] and in [10] was Active. Further, the outcome in [11], in series [12], in [13], in [14], in series [15] and in series [16] was Active. For the same compound, the result in series [17], in [18] and in [19] was Active. For the same compound, the Activity is on record as 93% in series [5]; 4.7% in series [6]; 4.5% in series [7]; 54.5% in [8]; “Non-Toxic” in series [20].
